Cl transport mod: modulators of human KCC2 chloride dependent transport; KCC2 cells, thallium flux FluoZin-2 fluorescence; B-score of Tl+ flux slope (higher = more flux/activation; lower = inhibition) at 10 µM; hit rate 2.2% among 190,000; AID 1456;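 active = thallium flux slope and its plate-corrected score both differing from the plate sample mean at a set confidence after two filtering rounds, in either direction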;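 note: slope of fluorescence scaled to starting intensity during 10 to 20 s after thallium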
KCNQ1 inh: human KCNQ1 channel inhibition; CHO-K1 KCNQ1, FluxOR thallium flux fluorescence; hits give high values; B-score at 10 µM; hit rate 1.3% among 310,000; AID 2642;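 active = compounds whose thallium flux B-score, printed positive for inhibition, exceeds three library SD while starting fluorescence stays within three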;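 note: channel opened by potassium depolarization with thallium stimulus after 20 min compound exposure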
Target sequence (P51787 whole entry, looked up): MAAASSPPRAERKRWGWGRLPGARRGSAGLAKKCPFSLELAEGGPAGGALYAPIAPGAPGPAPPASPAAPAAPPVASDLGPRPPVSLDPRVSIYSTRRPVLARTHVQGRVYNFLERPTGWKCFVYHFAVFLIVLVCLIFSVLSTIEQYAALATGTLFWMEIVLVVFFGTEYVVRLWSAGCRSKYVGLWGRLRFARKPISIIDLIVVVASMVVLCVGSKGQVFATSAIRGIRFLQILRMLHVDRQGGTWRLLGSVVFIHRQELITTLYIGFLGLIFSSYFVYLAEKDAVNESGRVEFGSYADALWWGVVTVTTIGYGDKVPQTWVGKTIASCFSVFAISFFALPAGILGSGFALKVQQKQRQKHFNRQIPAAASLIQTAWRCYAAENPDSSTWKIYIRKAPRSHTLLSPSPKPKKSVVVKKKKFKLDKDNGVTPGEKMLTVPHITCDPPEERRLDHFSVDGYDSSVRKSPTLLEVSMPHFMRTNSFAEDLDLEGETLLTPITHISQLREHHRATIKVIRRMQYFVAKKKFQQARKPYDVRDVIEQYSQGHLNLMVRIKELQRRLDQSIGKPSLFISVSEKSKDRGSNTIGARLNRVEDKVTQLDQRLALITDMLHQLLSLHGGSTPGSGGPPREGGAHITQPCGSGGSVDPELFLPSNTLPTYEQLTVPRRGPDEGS
KCNQ1 act: potentiators or activators of human KCNQ1 potassium channel. hit rate 0.35% among 310,000. B-score at 10 µM. CHO-K1 KCNQ1, thallium flux FluxOR fluorescence; hits give high values. AID 2648. P51787;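 active = fluorescence ratio B-score, a plate-corrected score, at least three library SD, with initial intensity B-score within 5 SD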
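System: CHO-K1 cells stably expressing KCNQ1 / Medium: assay buffer for compound exposure, DMSO matched across wells / Reagent: thallium- and potassium-containing depolarizing buffer / Compound: one concentration, matched DMSO / Incubation: 20 min compound pretreatment at room temperature / Measured by: kinetic FluxOR fluorescence, 10 s baseline plus 110 s post-stimulus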
KCNK3 block: human KCNK3 channel inhibition, primary screen; O14649; B-score at 10 µM; CHO-KCNK3 thallium flux, FluxOR fluorescence; hits give low values; hit rate 0.84% among 340,000; AID 602410;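 active = B-score under library mean minus 4 SD, starting fluorescence ratio at most library mean plus 5 SD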;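 note: more negative B-score means stronger inhibition of thallium flux through KCNK3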
KCNK9 block: inhibitors of human KCNK9 two-pore domain potassium channel; Q9NPC2; HEK293 KCNK9, FluxOR thallium flux fluorescence; hits give low values; hit rate 1.2% among 310,000; B-score at 10 µM; AID 488922;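 active = ratio B-score over 3 SD below the library mean, with starting fluorescence within 5 SD of its mean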;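 note: negative B-score means less thallium flux so channel inhibition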
hERG rescue: hERG (human) protection from proarrhythmic block; activation (rescue from dofetilide block), less the hit threshold, % at 10 µM; CHO-hERG, FluxOR thallium flux, dofetilide IC70 present; AID 1511; hit rate 0.51% among 310,000;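 active = activation above the mean of controls blocked by dofetilide plus 5 SD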;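 note: thallium influx through hERG after potassium depolarization seen as dye fluorescence rise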
KCNK3 inh conf: human KCNK3 channel inhibition, confirmation assay | CHO-KCNK3 thallium flux, FluxOR fluorescence; 0% buffer, 100% carvedilol maximal block | ratio percent of control, % at 10 µM | AID 651638 | hit rate 99% among 2,400 | shares compounds with KCNK3 block;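 active = ratio percent of control, averaged over triplicates, above buffer control mean plus 5 SD, cut at about 64% in these data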;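 note: ratio is the fluorescence rise from min to max over baseline after thallium stimulus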
KCNK3 noninduced: counter-screen for KCNK3 inhibitors: effect in non-induced cells. thallium flux ratio (lower = more inhibition) at 10 µM. AID 651747. shares compounds with KCNK3 block. hit rate 40% among 2,400. non-induced KCNK3 parental cells, FluxOR thallium flux; hits give low values;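 active = thallium flux ratio, averaged over three wells, more than 5 SD below the buffer control mean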;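 note: host cells are CHO cells without KCNK3 induction; ratio is peak minus trough fluorescence over baseline then normalized to buffer controls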
* hit, by the source's call; i = inactive; / = no result given. Compounds with a hit are over-represented: about 4.1% of the library has one in this group of screens.

SMILES | Cl transport mod | KCNQ1 inh | KCNQ1 act | KCNK3 block | KCNK9 block | hERG rescue | KCNK3 inh conf | KCNK3 noninduced
COc1cc(OC)c(OC)cc1/C=N/NC(=O)c1cccc(S(=O)(=O)N2CCOCC2)c1 | -0.53 | i | i | i | i | -13.9 | / | /
Cc1cccc(-c2noc(CN(C(=O)c3c(-c4ccccc4Cl)noc3C)C(C)C)n2)c1 | -0.0283 | / | / | -11.6* | / | / | 113.3* | i
N#C/C(=C\c1ccc(N2CCOCC2)o1)c1ccccc1 | -0.62 | i | i | -9.05* | i | -16.2 | 144.0* | 0.081*
CCOC(=O)c1c(C)oc2ccc(OCc3cc(C(=O)OC)oc3C)cc12 | / | i | i | -10* | i | -4.0 | 102.7* | 0.16*
CCc1cc(C(=O)Nc2cc(S(=O)(=O)N(C)C)ccc2C)sc1C | -0.153 | i | i | -9.3* | i | -10.1 | 90.0* | i
CC1CC(Nc2ccccc2)c2ccccc2N1C(=O)c1ccco1 (stereo not drawn) | -2.06 | i | i | -13.1* | i | -10.3 | 115.3* | i
Cc1cccc(C)c1OCc1cc(C(=O)N2CCCC2c2nonc2C)no1 (stereo not drawn) | / | i | i | -9.45* | i | -8.1 | 108.3* | i
CCOC(=O)c1cc2occc2n1Cc1c(F)cccc1Cl | 0.052 | i | i | -9.76* | i | -12.3 | 77.0* | i
COc1ccc(CNn2c(-c3cccs3)nc3ccccc3c2=O)cc1OC | -0.135 | i | i | -9.27* | i | -17.3 | 91.3* | i
CCCCCCc1cc2cc(C(=O)NC)c(=N)oc2cc1O | 1.45 | i | i | i | i | -23.6 | / | /
Cc1cc(C)c2c(c1)c1nnc(SCCN3CCCCC3)nc1n2C | / | i | i | i | i | -6.4 | / | /
Cc1nc(NCC2CC2)c2nnn(Cc3ccccc3)c2n1 | -0.235 | i | i | i | i | -15.7 | / | /
Cn1cccc1C1C=C(c2ccc(C(C)(C)C)cc2)Nc2ncnn21 (stereo not drawn) | / | i | i | -9.14* | i | -17.9 | 110.7* | i
C=CCN(c1nc(C)cc(OC)n1)S(=O)(=O)c1ccc(C)cc1 | / | i | i | i | i | -7.4 | / | /
CCC(=O)c1ccc(OCC(=O)OCC(=O)c2cc(C)n(CC3CCCO3)c2C)cc1 (stereo not drawn) | / | i | i | i | i | -16.1 | / | /
Cc1nn(-c2ccccc2Cl)c(Cl)c1/C=N/Nc1nc2ccccc2s1 | 0.539 | i | i | i | i | -0.6 | / | /
CCOC(=O)N1CCC(N2Cc3cccc(C(=O)NC(C)c4ccc5c(c4)OCCO5)c3C2=O)CC1 (stereo not drawn) | -1.35 | i | i | -13.1* | i | -14.3 | 100.7* | i
O=C1CCC(/C=C/c2ccccc2)=NN1Cc1ccccc1 | / | i | i | i | i | -7.8 | / | /
CCC(C)(C)n1nnnc1CN1CCN(C(c2ccccc2)c2ccccc2)CC1 | -2.46 | i | i | -12.9* | i | -15.2 | 141.0* | 0.128*
O=c1/c(=C/c2ccccn2)sc2nc3ccccc3n12 | / | / | / | i | / | / | / | /
CCc1ccc(N2CC(C(=O)N/N=C/c3cc([N+](=O)[O-])ccc3O)CC2=O)cc1 (stereo not drawn) | -1.96 | i | i | -9.1* | i | -10.8 | 90.7* | i
COc1ccc(/C(C)=N/N2C(=O)c3ccccc3NC2c2ccc(O)c(OC)c2)cc1 (stereo not drawn) | 0.742 | i | i | -9.26* | i | -12.1 | 99.3* | i
COCCOC(=O)c1c(C)oc2ccc(OC(=O)c3c(OC)cccc3OC)cc12 | -1.15 | i | i | -10.4* | i | -2.8 | 104.0* | i
CCOC(=O)C(=N/O)/C(C)=N/NC(=O)C(=O)Nc1ccc(Cl)cc1 | 0.0634 | 9* | i | -10.8* | i | -31.4 | 120.3* | i
O=C(NC(=S)Nc1ccc(Br)cc1)C1CCC1 | / | i | i | i | i | -5.2 | / | /

Source: PubChem
